Measurements taken from ChEMBL document CHEMBL3351861, “New synthetic sulfone derivatives inhibit growth, adhesion and the leucine arylamidase APE2 gene expression of Candida albicans in vitro” (2015).
Values after ≈ are worked out from the molar mass of the structure shown.

Legend:
[1] = system: Candida albicans; assay: Antifungal activity against Candida albicans CAI4 expressing delta-cph1/delta-efg1 (EFG1) gene assessed as growth inhibition at by CLSI M27-A3 method; assay type: functional
[2] = system: Candida albicans; assay: Antifungal activity against Candida albicans 90028 assessed as growth inhibition at 2 ug/ml by CLSI M27-A3 method; assay type: functional; conditions: read-out: GI
Summary of the method: (§1)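 CLSI M27-A3 broth microdilution in RPMI, read after 48 h. Strains pre-grown 18 h in YEPD at 30°C. Final inoculum 0.5×10^2–2.5×10^3 cells/ml. Two-fold dilutions in RPMI came from a 1600 µg/ml stock in water with 9% DMSO; final DMSO was 0.09%. OD405 read, % inhibition = 100 − (CTW−SCW)/(GCW−SCW). Triplicate on three occasions, mean±SD.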

[3] = system: Candida albicans; assay: Inhibition of cell adhesion of compound pre-treated Candida albicans CAI4 expressing delta-efg1 gene to human Caco2 cells assessed as cell adhesion level at 8 ug/ml pre-incubated for 18 hrs by colony counting method (reference value: 2.1 +/- 3.52%); assay type: functional, Caco-2; design: scale not given: the % may be the effect or the level left
[4] = system: Candida albicans; assay: Inhibition of cell adhesion of compound pre-treated Candida albicans CAI4 expressing delta-efg1 gene to human Caco2 cells assessed as cell adhesion level at 2 ug/ml pre-incubated for 18 hrs by colony counting method (reference value: 2.1 +/- 3.52%); assay type: functional, Caco-2; design: scale not given: the % may be the effect or the level left
[5] = system: Candida albicans; assay: Antifungal activity against Candida albicans CAI4 expressing delta-cph1/delta-efg1 (EFG1) gene assessed as growth inhibition at 2 ug/ml by CLSI M27-A3 method; assay type: functional; conditions: read-out: GI; summary of the method: as §1
[6] = system: Candida albicans; assay: Inhibition of cell adhesion of compound pre-treated Candida albicans CAI4 expressing delta-efg1/delta-cph1 gene to human Caco2 cells assessed as cell adhesion level at 8 ug/ml pre-incubated for 18 hrs by colony counting method (reference value: 1.22 +/- 0.78%); assay type: functional, Caco-2; design: scale not given: the % may be the effect or the level left
[7] = system: Candida albicans; assay: Antifungal activity against Candida albicans CAI4 expressing delta-efg1 gene assessed as growth inhibition at 8 ug/ml by CLSI M27-A3 method; assay type: functional; conditions: read-out: GI
Summary of the method: (§2)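 CLSI M27-A3 broth microdilution in RPMI. Final inoculum 0.5×10^2 to 2.5×10^3 cells/ml. Seven two-fold concentrations from 0.25 to 16 µg/ml, with DMSO held at 0.09% (v/v) in all wells. Compound-free growth controls and sterility controls are run for each strain. […] Triplicate on three occasions.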

[8] = system: Candida albicans; assay: Antifungal activity against Candida albicans CAI4 expressing delta-efg1 gene assessed as growth inhibition at 0.25 ug/ml by CLSI M27-A3 method; assay type: functional; conditions: read-out: GI; summary of the method: as §1
[9] = system: Candida albicans; assay: Antifungal activity against Candida albicans CAI4 expressing delta-cph1 gene assessed as growth inhibition at by CLSI M27-A3 method; assay type: functional
[10] = system: Candida albicans; assay: Inhibition of cell adhesion of compound pre-treated Candida albicans CAI4 expressing delta-cph1 (CPH1) gene to human Caco2 cells assessed as cell adhesion level at 2 ug/ml pre-incubated for 18 hrs by colony counting method (reference value: 5.37 +/- 12.4%); assay type: functional, Caco-2; design: scale not given: the % may be the effect or the level left
[11] = system: Candida albicans; assay: Antifungal activity against Candida albicans CAI4 expressing delta-cph1/delta-efg1 gene assessed as growth inhibition at 0.5 ug/ml by CLSI M27-A3 method; assay type: functional; conditions: read-out: GI; summary of the method: as §1
[12] = system: Candida albicans; assay: Antifungal activity against Candida albicans CAI4 expressing delta-cph1/delta-efg1 (EFG1) gene assessed as growth inhibition at 0.25 ug/ml by CLSI M27-A3 method; assay type: functional; conditions: read-out: GI; summary of the method: as §1
[13] = system: Candida albicans; assay: Antifungal activity against Candida albicans CAI4 expressing delta-cph1 gene assessed as growth inhibition at 0.5 ug/ml by CLSI M27-A3 method; assay type: functional; conditions: read-out: GI; summary of the method: as §1
[14] = system: Candida albicans; assay: Antifungal activity against Candida albicans CAI4 expressing delta-efg1 (EFG1) gene assessed as growth inhibition at 16 ug/ml by CLSI M27-A3 method; assay type: functional; conditions: read-out: GI; summary of the method: as §1
[15] = system: Candida albicans; assay: Antifungal activity against Candida albicans CAI4 expressing delta-cph1/delta-efg1 gene assessed as growth inhibition at by CLSI M27-A3 method; assay type: functional
[16] = system: Candida albicans; assay: Antifungal activity against Candida albicans CAI4 expressing delta-cph1 (CPH1) gene assessed as growth inhibition at 4 ug/ml by CLSI M27-A3 method; assay type: functional; conditions: read-out: GI; summary of the method: as §1
[17] = system: Candida albicans; assay: Antifungal activity against Candida albicans CAI4 expressing delta-cph1/delta-efg1 (EFG1) gene assessed as growth inhibition at 4 ug/ml by CLSI M27-A3 method; assay type: functional; conditions: read-out: GI; summary of the method: as §1
[18] = system: Candida albicans; assay: Inhibition of cell adhesion of compound pre-treated Candida albicans CAI4 expressing delta-cph1 (CPH1) gene to human Caco2 cells assessed as cell adhesion level at 4 ug/ml pre-incubated for 18 hrs by colony counting method (reference value: 5.37 +/- 12.4%); assay type: functional, Caco-2; design: scale not given: the % may be the effect or the level left
[19] = system: Candida albicans; assay: Antifungal activity against Candida albicans CAI4 expressing delta-cph1/delta-efg1 gene assessed as growth inhibition at 4 ug/ml by CLSI M27-A3 method; assay type: functional; conditions: read-out: GI; summary of the method: as §1
[20] = system: Candida albicans; assay: Inhibition of cell adhesion of compound pre-treated Candida albicans CAI4 expressing delta-efg1/delta-cph1 gene to human Caco2 cells assessed as cell adhesion level at 2 ug/ml pre-incubated for 18 hrs by colony counting method (reference value: 1.22 +/- 0.78%); assay type: functional, Caco-2; design: scale not given: the % may be the effect or the level left
[21] = system: Candida albicans; assay: Antifungal activity against Candida albicans CAI4 expressing delta-cph1 gene assessed as growth inhibition at 8 ug/ml by CLSI M27-A3 method; assay type: functional; conditions: read-out: GI; summary of the method: as §1
[22] = system: Candida albicans; assay: Antifungal activity against Candida albicans CAI4 expressing delta-efg1 gene assessed as growth inhibition at 1 ug/ml by CLSI M27-A3 method; assay type: functional; conditions: read-out: GI; summary of the method: as §2
[23] = system: Candida albicans; assay: Inhibition of cell adhesion of compound pre-treated Candida albicans 90028 to human Caco2 cells assessed as cell adhesion level at 8 ug/ml pre-incubated for 18 hrs by colony counting method (reference value: 1.58 +/- 0.67%); assay type: functional, Caco-2; design: scale not given: the % may be the effect or the level left
[24] = system: Candida albicans; assay: Antifungal activity against Candida albicans 90028 assessed as growth inhibition at 0.5 ug/ml by CLSI M27-A3 method; assay type: functional; conditions: read-out: GI; summary of the method: as §1
[25] = system: Candida albicans; assay: Antifungal activity against Candida albicans CAI4 expressing delta-cph1/delta-efg1 gene assessed as growth inhibition at 0.25 ug/ml by CLSI M27-A3 method; assay type: functional; conditions: read-out: GI; summary of the method: as §1
[26] = system: Candida albicans; assay: Inhibition of cell adhesion of compound pre-treated Candida albicans CAI4 expressing delta-cph1 gene to human Caco2 cells assessed as cell adhesion level at 4 ug/ml pre-incubated for 18 hrs by colony counting method (reference value: 1.6 +/- 0.65%); assay type: functional, Caco-2; design: scale not given: the % may be the effect or the level left
[27] = system: Candida albicans; assay: Inhibition of cell adhesion of compound pre-treated Candida albicans CAI4 expressing delta-cph1 gene to human Caco2 cells assessed as cell adhesion level at 8 ug/ml pre-incubated for 18 hrs by colony counting method (reference value: 1.6 +/- 0.65%); assay type: functional, Caco-2; design: scale not given: the % may be the effect or the level left
[28] = system: Candida albicans; assay: Antifungal activity against Candida albicans CAI4 expressing delta-cph1 (CPH1) gene assessed as growth inhibition at 8 ug/ml by CLSI M27-A3 method; assay type: functional; conditions: read-out: GI; summary of the method: as §1
[29] = system: Candida albicans; assay: Inhibition of cell adhesion of compound pre-treated Candida albicans CAI4 expressing delta-cph1 gene to human Caco2 cells assessed as cell adhesion level at 2 ug/ml pre-incubated for 18 hrs by colony counting method (reference value: 1.6 +/- 0.65%); assay type: functional, Caco-2; design: scale not given: the % may be the effect or the level left
[30] = system: Candida albicans; assay: Antifungal activity against Candida albicans CAI4 expressing delta-cph1 gene assessed as growth inhibition at 4 ug/ml by CLSI M27-A3 method; assay type: functional; conditions: read-out: GI; summary of the method: as §1
[31] = system: Candida albicans; assay: Antifungal activity against Candida albicans CAI4 expressing delta-cph1 gene assessed as growth inhibition at 1 ug/ml by CLSI M27-A3 method; assay type: functional; conditions: read-out: GI; summary of the method: as §1

In the case of NNc1ccc(S(=O)(=O)C(Cl)(Br)Br)cc1[N+](=O)[O-], the MIC90 [1] is reported as 4 µg/mL (≈ 9.45 µM), the inhibition of growth at 2 µg/mL [2] is reported as 99.6% and the Activity [3] is reported as 0.63%. The Activity [4] was 1.32%, the inhibition of growth at 2 µg/mL [5] was 99.3% and the Activity [6] was 1.66%. The inhibition of growth at 8 µg/mL [7] was 100%, the inhibition of growth at 0.25 µg/mL [8] was 70.8% and the MIC90 [9] was 4 µg/mL (≈ 9.45 µM). It also gave an Activity [10] of 1.86%, an inhibition of growth at 0.5 µg/mL [11] of 97% and an inhibition of growth at 0.25 µg/mL [12] of 72%. It also gave an inhibition of growth at 0.5 µg/mL [13] of 96.6%, an inhibition of growth at 16 µg/mL [14] of 99.8% and an MIC90 [15] of 4 µg/mL (≈ 9.45 µM). For the same molecule, the inhibition of growth at 4 µg/mL [16] was 99.1%, the inhibition of growth at 4 µg/mL [17] was 99.1% and the Activity [18] was 0.76%. The inhibition of growth at 4 µg/mL [19] was 100%, the Activity [20] was 2.94% and the inhibition of growth at 8 µg/mL [21] was 100%. For the same molecule, the inhibition of growth at 1 µg/mL [22] was 99.5%, the Activity [23] was 2.66% and the inhibition of growth at 0.5 µg/mL [24] was 81.8%. It also gave an inhibition of growth at 0.25 µg/mL [25] of 70%, an Activity [26] of 0.22% and an Activity [27] of 0.56%. The inhibition of growth at 8 µg/mL [28] was 99.7%, the Activity [29] was 0.51% and the inhibition of growth at 4 µg/mL [30] was 100%. For the same molecule, the inhibition of growth at 1 µg/mL [31] was 99.8%.
